Data taken from ChEMBL document CHEMBL2424615, “Design, synthesis, and characterization of novel tetrahydropyran-based bacterial topoisomerase inhibitors with potent anti-gram-positive activity” (J Med Chem, 2013).
pIC50: −log10 of the molar value.

What was measured:
DNA gyrase = DNA gyrase (Staphylococcus aureus, UniProt P0A0K8+P20831); assay: Inhibition of wild type Staphylococcus aureus DNA gyrase subunit 2GyrA/2GyrB assessed as pBR322 supercoiling after 1 hr; assay type: protein-complex assay
Streptococcus pneumoniae = assay: Antibacterial activity against wild type Streptococcus pneumoniae ATCC 49619 assessed as growth inhibition by broth microdilution method; assay type: functional
Pseudomonas aeruginosa = assay: Antibacterial activity against wild type Pseudomonas aeruginosa ATCC 27853 assessed as growth inhibition by broth microdilution method; assay type: functional
[1] = Volume of distribution at steady state in Wistar rat at 1 mg/kg, iv administered as bolus dose and 10 mg/kg, po; assay type: ADME, organism-based; conditions: in vivo, read-out: Vdss
Summary of the method: (§1)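 Male Wistar rats (n = 3) dosed by iv bolus (0.5 or 1 mg/kg) or orally (1 or 10 mg/kg); iv vehicles included pH 4.5 aqueous solution, 5% DMSO in water, or 10% PG/10% PEG400 in water pH 7; oral as pH 5.6 aqueous suspension or microsuspension in 7.5% modified gelatin. Blood sampled by preimplanted catheter over 24 h; plasma by LC-MS/MS, LOQ 1.5 ng/mL.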

[2] = AUC in Wistar rat at 1 mg/kg, iv administered as bolus dose; assay type: ADME, organism-based; design: dose 1 mg/kg, route intravenous; conditions: plasma; summary of the method: as §1
[3] = AUC in Wistar rat at 10 mg/kg, po; assay type: ADME, organism-based; design: dose 10 mg/kg, route oral; conditions: plasma; summary of the method: as §1
[4] = Clearance in Wistar rat at 1 mg/kg, iv administered as bolus dose; assay type: ADME, organism-based; design: dose 1 mg/kg, route intravenous; conditions: in vivo; summary of the method: as §1
Staphylococcus aureus [5] = assay: Antibacterial activity against wild type Staphylococcus aureus ATCC 29213 assessed as growth inhibition by broth microdilution method; assay type: functional
Topoisomerase IV = Topoisomerase IV (Staphylococcus aureus, UniProt P0C1S7+P0C1U9); assay: Inhibition of wild type Staphylococcus aureus ATCC 29213 topoisomerase-4 subunit 2GrlA/2GrlB assessed as pBR322 relaxation after 1 hr; assay type: protein-complex assay
[6] = Intrinsic clearance in rat liver microsomes at 1 uM; assay type: ADME, Microsome; conditions: read-out: CLH
Escherichia coli = assay: Antibacterial activity against wild type Escherichia coli ATCC 25922 assessed as growth inhibition by broth microdilution method; assay type: functional
[7] = Oral bioavailability in Wistar rat at 10 mg/kg; assay type: ADME, organism-based; conditions: in vivo; summary of the method: as §1
[8] = Intrinsic clearance in human liver microsomes at 1 uM; assay type: ADME, Microsome; conditions: read-out: CLH
[9] = Intrinsic clearance in mouse liver microsomes at 1 uM; assay type: ADME, Microsome; conditions: read-out: CLH
[10] = Inhibition of wild type Escherichia coli ATCC 25922 DNA gyrase subunit 2GyrA/2GyrB assessed as pBR322 supercoiling after 1 hr
[11] = Half life in Wistar rat at 1 mg/kg, iv administered as bolus dose and 10 mg/kg, po; assay type: ADME, organism-based; conditions: in vivo; summary of the method: as §1
Staphylococcus aureus [12] = assay: Antibacterial activity against NXL-101-resistant Staphylococcus aureus A-234 harboring DNA gyrase subunit A D83N mutant assessed as growth inhibition by broth microdilution method; assay type: functional
DNA gyrase subunit A [13] = molecular target: DNA gyrase subunit A (Staphylococcus aureus, UniProt P20831, S84L); assay: Inhibition of quinolone-resistant Staphylococcus aureus A-798 DNA gyrase S84L mutant assessed as pBR322 supercoiling after 1 hr
Enterococcus faecium = assay: Antibacterial activity against vancomycin-resistant Enterococcus faecium A-949 assessed as growth inhibition by broth microdilution method; assay type: functional
Staphylococcus aureus [14] = assay: Antibacterial activity against NXL-101-resistant Staphylococcus aureus harboring DNA gyrase D83N mutant assessed as growth inhibition by broth microdilution method; assay type: functional
Staphylococcus aureus [15] = assay: Antibacterial activity against methicillin and quinolone-resistant Staphylococcus aureus A-798 assessed as growth inhibition by broth microdilution method; assay type: functional
[16] = Inhibition of wild type Escherichia coli ATCC 25922 DNA topoisomerase-4 subunit 2ParC/2ParE assessed as pBR322 relaxation after 1 hr
DNA gyrase subunit A [17] = molecular target: DNA gyrase subunit A (Staphylococcus aureus, UniProt P20831, D83N); assay: Inhibition of NXL-101-resistant Staphylococcus aureus DNA gyrase D83N mutant assessed as pBR322 supercoiling after 1 hr
hERG (KCNH2) = hERG (KCNH2) (Homo sapiens, UniProt Q12809); assay: Inhibition of human ERG expressed in CHO cells at 10 uM after 3 mins by patch clamp assay relative to control; assay type: cell-based; conditions: CHO cells that express human ERG
hERG (KCNH2), sequence (Q12809 whole entry): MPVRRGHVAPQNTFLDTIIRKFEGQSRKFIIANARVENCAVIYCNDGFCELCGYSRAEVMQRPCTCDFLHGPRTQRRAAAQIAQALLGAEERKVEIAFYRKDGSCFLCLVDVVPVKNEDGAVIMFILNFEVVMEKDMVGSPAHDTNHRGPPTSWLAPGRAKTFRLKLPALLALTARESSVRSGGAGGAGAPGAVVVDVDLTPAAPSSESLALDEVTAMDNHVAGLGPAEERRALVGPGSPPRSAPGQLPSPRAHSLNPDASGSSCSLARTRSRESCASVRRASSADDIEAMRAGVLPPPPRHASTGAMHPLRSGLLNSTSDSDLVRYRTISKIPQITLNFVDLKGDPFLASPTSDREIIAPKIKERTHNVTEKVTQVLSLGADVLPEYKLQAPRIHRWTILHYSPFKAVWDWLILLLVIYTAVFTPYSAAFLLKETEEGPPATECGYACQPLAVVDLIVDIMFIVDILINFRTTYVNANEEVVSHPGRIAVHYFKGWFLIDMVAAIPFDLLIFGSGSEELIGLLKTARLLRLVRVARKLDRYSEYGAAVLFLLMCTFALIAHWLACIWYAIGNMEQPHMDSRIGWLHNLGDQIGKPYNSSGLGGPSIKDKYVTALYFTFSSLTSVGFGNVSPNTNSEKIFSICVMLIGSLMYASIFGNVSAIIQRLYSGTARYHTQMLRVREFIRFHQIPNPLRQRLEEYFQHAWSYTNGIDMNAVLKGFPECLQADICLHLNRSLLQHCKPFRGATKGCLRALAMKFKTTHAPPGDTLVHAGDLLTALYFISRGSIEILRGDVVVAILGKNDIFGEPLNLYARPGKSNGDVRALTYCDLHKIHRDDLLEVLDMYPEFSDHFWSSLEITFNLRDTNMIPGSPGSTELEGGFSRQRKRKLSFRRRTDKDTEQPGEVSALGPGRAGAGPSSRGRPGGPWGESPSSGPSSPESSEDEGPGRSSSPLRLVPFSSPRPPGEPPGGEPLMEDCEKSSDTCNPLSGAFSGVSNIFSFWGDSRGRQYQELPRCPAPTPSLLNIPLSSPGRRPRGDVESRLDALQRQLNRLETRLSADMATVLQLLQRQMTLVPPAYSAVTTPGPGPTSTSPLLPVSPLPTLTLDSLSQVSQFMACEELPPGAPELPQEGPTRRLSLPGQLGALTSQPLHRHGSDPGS

COc1ccc2nccc(CC[C@@H]3CC[C@@H](NCc4ccc5c(n4)NC(=O)CS5)CO3)c2n1
pIC50 (DNA gyrase): 7.52 | MIC (Streptococcus pneumoniae): 0.06 µg/mL | MIC (Pseudomonas aeruginosa): > 8 µg/mL | Vd [1]: 3.2 L/kg | AUC [2]: 463 ng·h/mL | AUC [3]: 1320 ng·h/mL | clearance [4]: 36 mL/min/kg | MIC (Staphylococcus aureus [5]): 0.03 µg/mL | pIC50 (Topoisomerase IV): 6.30 | microsomal CLint at 1 µM [6]: > 1250 µL/min/mg | MIC (Escherichia coli): 1 µg/mL | bioavailability [7]: 29% | microsomal CLint at 1 µM [8]: 347 µL/min/mg | microsomal CLint at 1 µM [9]: 954 µL/min/mg | pIC50 [10]: 6.92 | half-life [11]: 1.2 h | MIC (Staphylococcus aureus [12]): 1 µg/mL

COc1ccc2nccc(NC(=O)[C@H]3CC[C@H](NCc4ccc5c(n4)NC(=O)CS5)CC3)c2n1
pIC50 (DNA gyrase): 7.52 | MIC (Streptococcus pneumoniae): 0.063 µg/mL | MIC (Pseudomonas aeruginosa): 8 µg/mL | pIC50 (DNA gyrase subunit A [13]): 8.10 | MIC (Enterococcus faecium): 0.063 µg/mL | MIC (Staphylococcus aureus [14]): 0.25 µg/mL | MIC (Staphylococcus aureus [15]): 0.015 µg/mL | MIC (Staphylococcus aureus [5]): 0.015 µg/mL | pIC50 (Topoisomerase IV): 6.90 | MIC (Escherichia coli): 0.25 µg/mL | pIC50 [16]: 8.10 | pIC50 (DNA gyrase subunit A [17]): 5.10

O=c1ccc2ccc(F)c3c2n1CC3CN1CCC(NCc2cc3c(cn2)OCCO3)CC1 (centres undefined)
pIC50 (DNA gyrase): 6.90 | MIC (Streptococcus pneumoniae): 0.015 µg/mL | MIC (Pseudomonas aeruginosa): > 8 µg/mL | pIC50 (DNA gyrase subunit A [13]): 7.52 | MIC (Enterococcus faecium): 0.06 µg/mL | MIC (Staphylococcus aureus [14]): 1 µg/mL | MIC (Staphylococcus aureus [15]): 0.015 µg/mL | MIC (Staphylococcus aureus [5]): 0.015 µg/mL | pIC50 (Topoisomerase IV): 5.70 | MIC (Escherichia coli): 1 µg/mL | pIC50 [16]: 6.30 | pIC50 (DNA gyrase subunit A [17]): 5.70

COc1ccc2nccc(C(O)C[C@@H]3CC[C@@H](NCc4ccc5c(n4)NC(=O)CS5)CO3)c2n1 (mixture of isomers)
pIC50 (DNA gyrase): > 7.52 | MIC (Streptococcus pneumoniae): 0.03 µg/mL | MIC (Pseudomonas aeruginosa): > 8 µg/mL | MIC (Staphylococcus aureus [5]): 0.03 µg/mL | pIC50 (Topoisomerase IV): < 5.10 | MIC (Escherichia coli): 1 µg/mL | pIC50 [10]: 6.30 | pIC50 [16]: > 7.52 | inhibition at 0.05 h, 10 µM (hERG (KCNH2)): 99% | MIC (Staphylococcus aureus [12]): 0.5 µg/mL

O=C(O)c1cn(C2CC2)c2cc(N3CCNCC3)c(F)cc2c1=O [CIPROFLOXACIN]
MIC (Streptococcus pneumoniae): 1 µg/mL | MIC (Pseudomonas aeruginosa): 0.25 µg/mL | MIC (Enterococcus faecium): > 8 µg/mL | MIC (Staphylococcus aureus [14]): 0.25 µg/mL | MIC (Staphylococcus aureus [15]): > 8 µg/mL | MIC (Staphylococcus aureus [5]): 0.25 µg/mL | MIC (Escherichia coli): 0.016 µg/mL | pIC50 [10]: 6.30
